Laboratory results taken from ChEMBL document CHEMBL1121923, “N2- and C-7 substituted actinomycin D analogues: synthesis, DNA-binding affinity, and biochemical and biological properties. Structure-activity relationship” (J Med Chem, 1981).
pEC50: −log10 of the molar value. ≈ marks a conversion by molar mass, not a printed value.

Legend:
Calf thymus DNA [1] = test: Apparent number of binding sites per base pairs in DNA; Not measurable; assay type: nucleic-acid assay; conditions: Bos taurus
Procedure, shortened: (§1)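 Calf thymus DNA; spectral titration; binding isotherms in 0.01 M phosphate buffer, pH 7.0, 20 °C; Kapp (per base pair) and Bapp (drug binding sites per base pair) taken from Scatchard plot.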

Calf thymus DNA [2] = test: Apparent binding constant against calf thymus DNA-drug complex; Not measurable; assay type: nucleic-acid assay; conditions: Bos taurus; procedure, shortened: as §1
P388 [3] = test: Concentration required for 50% inhibition of incorporation of labeled uridine by P388 cells for the synthesis of RNA (in vitro); e indicates values are high and variable; assay type: functional, cell-based; conditions: Mus musculus
P388 [4] = test: Concentration required for 50% inhibition of incorporation of labeled thymidine by p388 cells for synthesis of DNA (in vitro); e indicates values are high and variable; assay type: functional, cell-based; conditions: Mus musculus
P388 [5] = test: Concentration required for 50% inhibition of incorporation of labeled uridine by P388 cells for the synthesis of RNA (in vitro); Not determined because of lack of DNA binding; assay type: functional, cell-based; conditions: Mus musculus
P388 [6] = test: Concentration required for 50% inhibition of incorporation of labeled thymidine by p388 cells for synthesis of DNA (in vitro); Not determined because of lack of DNA binding; assay type: functional, cell-based; conditions: Mus musculus
Calf thymus DNA [7] = test: Apparent number of binding sites per base pairs in DNA; d indicates solubility too low for determination; assay type: nucleic-acid assay; conditions: Bos taurus
Procedure, shortened: (§2)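 Calf thymus DNA; apparent binding constant and apparent number of drug binding sites per base pair, taken from a Scatchard plot of binding isotherms obtained by spectral titration. Run in 0.01 M phosphate buffer, pH 7.0, at 20 °C.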

Calf thymus DNA [8] = test: Apparent binding constant against calf thymus DNA-drug complex; d indicates solubility too low for determination; assay type: nucleic-acid assay; conditions: Bos taurus; procedure, shortened: as §2
P388 [9] = test: Concentration of compound required for 50% inhibition of incorporation of labeled uridine by P388 cells for the synthesis of RNA (in vitro); Solubility too low; assay type: functional, cell-based; conditions: Mus musculus
P388 [10] = test: Concentration of compound required for 50% inhibition of incorporation of labeled thymidine by p388 cells for synthesis of DNA (in vitro); Solubility too low; assay type: functional, cell-based; conditions: Mus musculus
P388 [11] = test: Concentration of compound required for 50% inhibition of synthesis of DNA in cultured P388 cells; assay type: functional; conditions: Mus musculus, read-out: ED50 (the source's name)
P388 [12] = test: Concentration of compound required for 50% inhibition of synthesis of RNA in cultured P388 cells; assay type: functional; conditions: Mus musculus, read-out: ED50 (the source's name)
CCRF-CEM = test: In vitro antitumor activity against human lymphoblastic leukemia cells.; assay type: functional
Procedure, shortened: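 Human lymphoblastic leukemia CCRF-CEM cells grown in suspension culture; growth inhibition in vitro; ID50 (ng/mL) reported as the 50% inhibitory dose.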

P388 [13] = test: Percent of increased life span of P388 cells implanted CDF1 male mice; assay type: functional; conditions: Mus musculus
Procedure, shortened: (§3)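 CDF1 male mice, groups of seven, given 10^6 P388 cells ip on day 0; drug ip in 5% DMSO–saline on days 1, 5 and 9; controls received vehicle; range of doses tested, optimal nontoxic dose listed; median survival time; %ILS = (treated − control)/control × 100; average of two or more experiments.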

P388 [14] = test: Median survival time of the P388 cells implanted CDF1 male mice in vivo; assay type: functional; conditions: Mus musculus; procedure, shortened: as §3
P388 [15] = test: Optimal dose for antitumor activity was measured in P388 cells of CDF1 male mice in vivo; assay type: functional; conditions: Mus musculus; procedure, shortened: as §3

Row | Structure (SMILES) | Bapp (Calf thymus DNA [1]) | K app (Calf thymus DNA [2]) | ED50 (P388 [3]) | ED50 (P388 [4]) | ED50 (P388 [5]) | ED50 (P388 [6]) | other results
1 | CCCCCCOc1cc(C(=O)N[C@@H]2C(=O)N[C@H](C(C)C)C(=O)N3CCC[C@@H]3C(=O)N(C)CC(=O)N(C)[C@@H](C(C)C)C(=O)O[C@@H]2C)c2nc3c(C(=O)N[C@H]4C(=O)N[C@@H](C(C)C)C(=O)N5CCC[C@H]5C(=O)N(C)CC(=O)N(C)[C@H](C(C)C)C(=O)O[C@H]4C)c(N)c(=O)c(C)c-3oc2c1C | Not measurable | Not measurable | High and variable values | High and variable values | – | – | –
2 | CCCCCCCOc1cc(C(=O)N[C@@H]2C(=O)N[C@H](C(C)C)C(=O)N3CCC[C@@H]3C(=O)N(C)CC(=O)N(C)[C@@H](C(C)C)C(=O)O[C@@H]2C)c2nc3c(C(=O)N[C@H]4C(=O)N[C@@H](C(C)C)C(=O)N5CCC[C@H]5C(=O)N(C)CC(=O)N(C)[C@H](C(C)C)C(=O)O[C@H]4C)c(N)c(=O)c(C)c-3oc2c1C | Not measurable | Not measurable | High and variable values | High and variable values | – | – | –
3 | CCCCCNc1c(C(=O)N[C@H]2C(=O)N[C@@H](C(C)C)C(=O)N3CCC[C@H]3C(=O)N(C)CC(=O)N(C)[C@H](C(C)C)C(=O)O[C@H]2C)c2nc3c(C(=O)N[C@@H]4C(=O)N[C@H](C(C)C)C(=O)N5CCC[C@@H]5C(=O)N(C)CC(=O)N(C)[C@@H](C(C)C)C(=O)O[C@@H]4C)ccc(C)c3oc-2c(C)c1=O | – | – | – | – | Not measurable | Not measurable | –
4 | CCCCCCCCC/N=c1/cc(C(=O)N[C@@H]2C(=O)N[C@H](C(C)C)C(=O)N3CCC[C@@H]3C(=O)N(C)CC(=O)N(C)[C@@H](C(C)C)C(=O)O[C@@H]2C)c2nc3c(C(=O)N[C@H]4C(=O)N[C@@H](C(C)C)C(=O)N5CCC[C@H]5C(=O)N(C)CC(=O)N(C)[C@H](C(C)C)C(=O)O[C@H]4C)c(N)c(O)c(C)c3oc-2c1C | – | – | – | – | – | – | Bapp (Calf thymus DNA [7]): Not measurable; K app (Calf thymus DNA [8]): Not measurable; ED50 (P388 [9]): Solubility too low; ED50 (P388 [10]): Solubility too low
5 | CCCCCCCCCCCNc1c(C(=O)N[C@H]2C(=O)N[C@@H](C(C)C)C(=O)N3CCC[C@H]3C(=O)N(C)CC(=O)N(C)[C@H](C(C)C)C(=O)O[C@H]2C)c2nc3c(C(=O)N[C@@H]4C(=O)N[C@H](C(C)C)C(=O)N5CCC[C@@H]5C(=O)N(C)CC(=O)N(C)[C@@H](C(C)C)C(=O)O[C@@H]4C)ccc(C)c3oc-2c(C)c1=O | – | – | – | – | Not measurable | Not measurable | –
6 | Cc1c2oc3c(C)c(OC(=O)c4ccc5ccccc5c4)cc(C(=O)N[C@@H]4C(=O)N[C@H](C(C)C)C(=O)N5CCC[C@@H]5C(=O)N(C)CC(=O)N(C)[C@@H](C(C)C)C(=O)O[C@@H]4C)c3nc-2c(C(=O)N[C@H]2C(=O)N[C@@H](C(C)C)C(=O)N3CCC[C@H]3C(=O)N(C)CC(=O)N(C)[C@H](C(C)C)C(=O)O[C@H]2C)c(N)c1=O | Not measurable | Not measurable | High and variable values | High and variable values | – | – | –
7 | Cc1c2oc3c(C)ccc(C(=O)N[C@@H]4C(=O)N[C@H](C(C)C)C(=O)N5CCC[C@@H]5C(=O)N(C)CC(=O)N(C)[C@@H](C(C)C)C(=O)O[C@@H]4C)c3nc-2c(C(=O)N[C@H]2C(=O)N[C@@H](C(C)C)C(=O)N3CCC[C@H]3C(=O)N(C)CC(=O)N(C)[C@H](C(C)C)C(=O)O[C@H]2C)c(NCCCCCCCCN)c1=O | – | – | – | – | Not measurable | Not measurable | –
8 | Cc1c2oc3c(C)c(OC(=O)c4ccccc4)cc(C(=O)N[C@@H]4C(=O)N[C@H](C(C)C)C(=O)N5CCC[C@@H]5C(=O)N(C)CC(=O)N(C)[C@@H](C(C)C)C(=O)O[C@@H]4C)c3nc-2c(C(=O)N[C@H]2C(=O)N[C@@H](C(C)C)C(=O)N3CCC[C@H]3C(=O)N(C)CC(=O)N(C)[C@H](C(C)C)C(=O)O[C@H]2C)c(N)c1=O | Not measurable | Not measurable | High and variable values | High and variable values | – | – | –
9 | Cc1c2oc3c(C)c(O)c(N)c(C(=O)N[C@@H]4C(=O)N[C@H](C(C)C)C(=O)N5CCC[C@H]5C(=O)N(C)CC(=O)N(C)[C@@H](C(C)C)C(=O)O[C@@H]4C)c3nc-2c(C(=O)N[C@@H]2C(=O)N[C@H](C(C)C)C(=O)N3CCC[C@H]3C(=O)N(C)CC(=O)N(C)[C@@H](C(C)C)C(=O)O[C@@H]2C)c/c1=N/Cc1ccc(Cl)c(Cl)c1 | – | – | – | – | – | – | pEC50 (P388 [11]): 6.38; pEC50 (P388 [12]): 7.02
10 | CCCCCCNc1c(C(=O)N[C@H]2C(=O)N[C@@H](C(C)C)C(=O)N3CCC[C@H]3C(=O)N(C)CC(=O)N(C)[C@H](C(C)C)C(=O)O[C@H]2C)c2nc3c(C(=O)N[C@@H]4C(=O)N[C@H](C(C)C)C(=O)N5CCC[C@@H]5C(=O)N(C)CC(=O)N(C)[C@@H](C(C)C)C(=O)O[C@@H]4C)ccc(C)c3oc-2c(C)c1=O | – | – | – | – | Not measurable | Not measurable | –
11 | Cc1c2oc3c(C)c(OC(=O)Cc4ccc(Cl)c(Cl)c4)cc(C(=O)N[C@@H]4C(=O)N[C@H](C(C)C)C(=O)N5CCC[C@@H]5C(=O)N(C)CC(=O)N(C)[C@@H](C(C)C)C(=O)O[C@@H]4C)c3nc-2c(C(=O)N[C@H]2C(=O)N[C@@H](C(C)C)C(=O)N3CCC[C@H]3C(=O)N(C)CC(=O)N(C)[C@H](C(C)C)C(=O)O[C@H]2C)c(N)c1=O | Not measurable | Not measurable | High and variable values | High and variable values | – | – | ID50 (CCRF-CEM): 650 ng/mL (≈ 0.446 µM); ILS (P388 [13]): 100%; MST (P388 [14]): 21 days; Optimal dose (P388 [15]): 500 µg/kg
12 | CCCCCCCCCNc1c(C(=O)N[C@H]2C(=O)N[C@@H](C(C)C)C(=O)N3CCC[C@H]3C(=O)N(C)CC(=O)N(C)[C@H](C(C)C)C(=O)O[C@H]2C)c2nc3c(C(=O)N[C@@H]4C(=O)N[C@H](C(C)C)C(=O)N5CCC[C@@H]5C(=O)N(C)CC(=O)N(C)[C@@H](C(C)C)C(=O)O[C@@H]4C)ccc(C)c3oc-2c(C)c1=O | – | – | – | – | Not measurable | Not measurable | –
